Results published in article PMC11348278 (Proceedings of the National Academy of Sciences of the …, 2024).

Assays:
L444P/L444P GCase = assay: GCase lysed cell assay; format: cell-based, human; details: L444P/L444P fibroblasts, 72 h; for improvement of GCase activity, compound alone: individual treatment (Fig. 5B)
[1] = target: isolated recombinant PIKfyve (Homo sapiens, UniProt Q9Y2I7); assay: DiscoveRX KINOMEScan for PIKfyve; format: binding
[2] = tested on: L444P/L444P Gaucher patient fibroblasts; assay: Nuclear stain cell toxicity/viability; format: cell-based, human; details: 72 h, 2.5 µM A16 / 10 µM A18
How it was run: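 Toxicity by nuclear stains: fibroblasts at 10,000 cells/well, attached overnight, then treated for 72 h in DMSO (final 0.1%). Stained with Hoechst and SYTOX Orange per the manufacturer's instructions.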

[3] = tested on: L444P/L444P Gaucher patient fibroblasts; assay: CellTiter-Glo ATP-based viability assay, patient fibroblasts; format: cell-based, human; details: 72 h
How it was run: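 Viability by ATP content: fibroblasts seeded at 10,000 cells/well, attached overnight, then treated for 72 h in DMSO (final 0.1%). CellTiter-Glo added per the manufacturer's instructions; luminescence-based ATP read-out.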

[4] = tested on: ISR and KEGG lysosome pathway genes; format: cell-based, human; details: L444P fibroblasts, 24 h; A16 500 nM, A18 1 µM, Apilimod 50 nM
U251 cells = assay: PIKfyve-related vacuolization, brightfield microscopy of U251 cells; format: cell-based, human; details: high concentrations
How it was run: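 U251 cells plated at 25,000 cells/well, attached overnight, then treated for 24 h in DMSO (final 0.1%). Vacuolization observed by brightfield microscopy.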

[5] = placebo-controlled trials; cited from earlier work
[6] = tested on: integrated stress response (eIF2B); details: read-out: IC50 (reversal of ISR effects); cited from earlier work

Chain of isolated recombinant PIKfyve (Q9Y2I7 whole entry): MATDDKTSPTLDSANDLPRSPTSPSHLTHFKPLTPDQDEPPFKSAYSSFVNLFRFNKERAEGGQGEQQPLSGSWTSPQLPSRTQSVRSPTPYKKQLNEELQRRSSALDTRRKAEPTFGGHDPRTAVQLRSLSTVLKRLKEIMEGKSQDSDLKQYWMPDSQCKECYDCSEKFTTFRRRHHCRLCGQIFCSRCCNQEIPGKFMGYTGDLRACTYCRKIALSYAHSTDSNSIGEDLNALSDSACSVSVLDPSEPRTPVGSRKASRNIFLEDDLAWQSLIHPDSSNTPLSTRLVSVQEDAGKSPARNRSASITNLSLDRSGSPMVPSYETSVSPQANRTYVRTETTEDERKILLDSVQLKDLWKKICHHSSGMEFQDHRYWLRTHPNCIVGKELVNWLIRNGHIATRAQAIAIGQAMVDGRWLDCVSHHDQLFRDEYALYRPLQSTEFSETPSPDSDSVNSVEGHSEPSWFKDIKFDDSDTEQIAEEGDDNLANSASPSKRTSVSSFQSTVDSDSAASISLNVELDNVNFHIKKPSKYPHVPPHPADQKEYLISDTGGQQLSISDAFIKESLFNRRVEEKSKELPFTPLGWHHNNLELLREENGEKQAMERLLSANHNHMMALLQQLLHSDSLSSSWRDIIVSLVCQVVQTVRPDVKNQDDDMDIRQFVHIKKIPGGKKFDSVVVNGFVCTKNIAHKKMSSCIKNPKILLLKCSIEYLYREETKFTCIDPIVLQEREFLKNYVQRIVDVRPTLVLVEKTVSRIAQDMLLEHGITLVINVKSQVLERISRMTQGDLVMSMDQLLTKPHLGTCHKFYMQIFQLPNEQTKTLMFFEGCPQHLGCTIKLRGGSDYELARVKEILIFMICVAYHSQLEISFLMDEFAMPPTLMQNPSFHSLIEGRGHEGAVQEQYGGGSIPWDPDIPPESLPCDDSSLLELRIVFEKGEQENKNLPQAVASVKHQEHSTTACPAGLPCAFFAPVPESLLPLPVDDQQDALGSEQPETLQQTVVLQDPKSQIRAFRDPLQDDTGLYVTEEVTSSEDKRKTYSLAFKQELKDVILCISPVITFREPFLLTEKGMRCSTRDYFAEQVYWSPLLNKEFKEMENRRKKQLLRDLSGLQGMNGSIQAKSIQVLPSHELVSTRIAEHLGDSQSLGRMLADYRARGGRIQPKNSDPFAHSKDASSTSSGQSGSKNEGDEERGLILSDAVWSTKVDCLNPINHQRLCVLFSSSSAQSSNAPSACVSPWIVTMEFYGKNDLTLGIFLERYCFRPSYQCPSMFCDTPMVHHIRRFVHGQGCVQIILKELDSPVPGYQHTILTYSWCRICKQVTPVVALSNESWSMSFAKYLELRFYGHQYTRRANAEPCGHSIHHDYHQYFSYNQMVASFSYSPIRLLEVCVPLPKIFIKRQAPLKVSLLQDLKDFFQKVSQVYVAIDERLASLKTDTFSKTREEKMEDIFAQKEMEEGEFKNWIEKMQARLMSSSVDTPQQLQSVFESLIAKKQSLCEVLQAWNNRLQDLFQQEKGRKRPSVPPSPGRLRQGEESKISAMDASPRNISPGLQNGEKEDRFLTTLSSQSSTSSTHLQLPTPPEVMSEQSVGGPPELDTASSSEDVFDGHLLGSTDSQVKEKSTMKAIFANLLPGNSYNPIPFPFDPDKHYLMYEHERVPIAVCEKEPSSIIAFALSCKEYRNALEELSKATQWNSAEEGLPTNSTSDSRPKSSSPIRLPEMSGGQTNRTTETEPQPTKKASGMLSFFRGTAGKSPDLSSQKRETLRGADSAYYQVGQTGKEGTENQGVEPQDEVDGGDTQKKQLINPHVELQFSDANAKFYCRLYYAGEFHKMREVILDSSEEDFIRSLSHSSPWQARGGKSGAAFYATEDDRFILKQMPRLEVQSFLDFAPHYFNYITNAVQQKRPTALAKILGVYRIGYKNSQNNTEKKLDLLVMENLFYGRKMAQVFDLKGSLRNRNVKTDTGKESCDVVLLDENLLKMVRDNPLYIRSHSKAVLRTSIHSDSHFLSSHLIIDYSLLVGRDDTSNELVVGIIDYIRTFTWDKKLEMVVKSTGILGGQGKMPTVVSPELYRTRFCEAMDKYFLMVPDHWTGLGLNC

## c1ccc2c(-c3nn4c(-c5ccncc5)nnc4s3)c[nH]c2c1 [A16]
L444P/L444P GCase; A16 + ISRIB (Fig. 5B)
  increase of GCase activity, cotreatment with ISRIB (observed): ~ 100%
L444P/L444P GCase
  improvement of GCase activity, compound alone: ~ 70%
[1]
  Kd: < 0.17 nM
[2]
  cell toxicity (Hoechst and Sytox Orange staining): minimal cell toxicity
[3]
  cell viability (CellTiter-Glo ATP-based): above vehicle treatment
[4]
  ISR activation by RNAseq-based transcriptional changes: do not see RNAseq-based transcriptional changes
U251 cells
  vacuolization phenotype: vacuolization phenotype

## Cc1cccc(/C=N/Nc2cc(N3CCOCC3)nc(OCCc3ccccn3)n2)c1 [Apilimod]
[4]
  ISR activation by RNAseq-based transcriptional changes: do not see RNAseq-based transcriptional changes
[5]
  efficacy in autoimmune disorders (Crohn's Disease, Rheumatoid Arthritis): failed to show any efficacy
  safety and pharmacokinetic profiles: favorable safety and pharmacokinetic profiles

## Ic1ccc(Nc2nc(NCCN3CCOCC3)nc(N3CCOCC3)n2)cc1 [A18]
[2]
  cell toxicity (Hoechst and Sytox Orange staining): minimal cell toxicity
[3]
  cell viability (CellTiter-Glo ATP-based): above vehicle treatment
[4]
  ISR activation by RNAseq-based transcriptional changes: do not see RNAseq-based transcriptional changes
U251 cells
  vacuolization phenotype: vacuolization phenotype

## O=C(COc1ccc(Cl)cc1)NC1CCC(NC(=O)COc2ccc(Cl)cc2)CC1 (stereo not shown) [ISRIB, reference compound]
L444P/L444P GCase
  improvement of GCase activity, compound alone: ~ 10%
[6]
  IC50: 5 nM
